Assay results reported in the M2OR odorant receptor database.

Tests used:
Conditions in all cases: stereoisomer not certain
OR51L1 (Homo sapiens) = biological target: T1, OR51L1 (Homo sapiens) (UniProt Q8NGJ5)
T1 sequence (whole entry): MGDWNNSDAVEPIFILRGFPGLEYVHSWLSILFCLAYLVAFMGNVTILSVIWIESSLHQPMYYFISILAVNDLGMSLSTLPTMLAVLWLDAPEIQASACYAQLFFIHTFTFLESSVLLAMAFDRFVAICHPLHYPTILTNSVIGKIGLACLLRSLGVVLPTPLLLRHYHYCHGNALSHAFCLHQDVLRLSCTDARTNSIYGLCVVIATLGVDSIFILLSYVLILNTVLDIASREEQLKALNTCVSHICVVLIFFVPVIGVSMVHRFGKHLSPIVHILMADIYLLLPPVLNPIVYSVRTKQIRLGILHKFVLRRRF
Outline: (§1)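 Transient luciferase assays in mammalian cell lines were common, though methods varied by source. The values come from published papers and their supplementary material, with extra details from the original authors when needed. Responsive refers to a measured signal the original authors judged statistically different from baseline, and non-responsive (inactive) to the remainder.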

OR51I2 (Homo sapiens) = biological target: T2, OR51I2 (Homo sapiens) (UniProt Q9H344)
T2 sequence (whole entry): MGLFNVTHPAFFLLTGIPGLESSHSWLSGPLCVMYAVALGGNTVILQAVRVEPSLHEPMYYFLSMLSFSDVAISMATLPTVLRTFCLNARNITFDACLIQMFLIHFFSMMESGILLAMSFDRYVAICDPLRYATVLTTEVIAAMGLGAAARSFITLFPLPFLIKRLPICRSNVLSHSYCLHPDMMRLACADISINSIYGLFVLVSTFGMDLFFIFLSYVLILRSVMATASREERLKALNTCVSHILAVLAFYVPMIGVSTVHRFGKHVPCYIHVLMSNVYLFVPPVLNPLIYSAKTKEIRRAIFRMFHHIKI
Outline: as §1

OR51J1 (Homo sapiens) = biological target: T3, OR51J1 (Homo sapiens) (UniProt Q9H342)
T3 sequence (whole entry): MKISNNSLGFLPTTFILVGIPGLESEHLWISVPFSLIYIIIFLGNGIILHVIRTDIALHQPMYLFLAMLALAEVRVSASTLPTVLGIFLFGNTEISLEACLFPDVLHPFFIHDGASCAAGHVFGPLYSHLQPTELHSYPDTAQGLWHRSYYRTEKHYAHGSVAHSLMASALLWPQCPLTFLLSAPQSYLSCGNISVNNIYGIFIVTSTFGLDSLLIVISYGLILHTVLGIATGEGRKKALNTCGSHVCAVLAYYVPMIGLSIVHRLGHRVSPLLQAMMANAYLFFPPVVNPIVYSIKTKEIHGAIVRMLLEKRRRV
Outline: as §1

OR51M1 (Homo sapiens) = biological target: T4, OR51M1 (Homo sapiens) (UniProt Q9H341)
T4 sequence (whole entry): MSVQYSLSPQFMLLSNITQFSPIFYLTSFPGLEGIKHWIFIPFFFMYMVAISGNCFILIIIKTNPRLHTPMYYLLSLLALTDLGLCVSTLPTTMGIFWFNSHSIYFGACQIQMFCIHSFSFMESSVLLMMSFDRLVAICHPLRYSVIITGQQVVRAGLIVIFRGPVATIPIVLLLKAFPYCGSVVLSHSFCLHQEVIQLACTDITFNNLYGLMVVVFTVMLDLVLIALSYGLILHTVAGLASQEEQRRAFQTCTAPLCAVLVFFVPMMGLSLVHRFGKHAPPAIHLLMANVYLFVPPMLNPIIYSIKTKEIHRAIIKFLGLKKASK
Outline: as §1

OR51Q1 (Homo sapiens) = biological target: T5, OR51Q1 (Homo sapiens) (UniProt Q8NH59)
T5 sequence (whole entry): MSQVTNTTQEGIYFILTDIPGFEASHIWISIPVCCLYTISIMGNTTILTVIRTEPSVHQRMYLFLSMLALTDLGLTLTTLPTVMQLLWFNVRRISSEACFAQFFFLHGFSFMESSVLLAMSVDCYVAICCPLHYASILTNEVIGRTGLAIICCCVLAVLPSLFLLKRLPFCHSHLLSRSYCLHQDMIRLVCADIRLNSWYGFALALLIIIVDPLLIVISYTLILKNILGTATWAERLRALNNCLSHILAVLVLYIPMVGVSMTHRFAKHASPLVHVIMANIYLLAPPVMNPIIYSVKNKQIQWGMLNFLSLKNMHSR
Outline: as §1

OR51S1 (Homo sapiens) = biological target: T6, OR51S1 (Homo sapiens) (UniProt Q8NGJ8)
T6 sequence (whole entry): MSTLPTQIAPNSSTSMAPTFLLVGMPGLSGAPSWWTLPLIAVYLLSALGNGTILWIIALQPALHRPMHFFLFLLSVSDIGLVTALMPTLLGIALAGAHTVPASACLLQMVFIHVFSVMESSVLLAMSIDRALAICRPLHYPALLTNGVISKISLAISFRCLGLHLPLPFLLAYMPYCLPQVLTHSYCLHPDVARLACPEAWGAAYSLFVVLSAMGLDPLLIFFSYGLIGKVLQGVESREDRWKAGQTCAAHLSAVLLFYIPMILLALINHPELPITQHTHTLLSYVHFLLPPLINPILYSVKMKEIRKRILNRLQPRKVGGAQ
Outline: as §1

OR51V1 (Homo sapiens) = biological target: T7, OR51V1 (Homo sapiens) (UniProt Q9H2C8)
T7 sequence (whole entry): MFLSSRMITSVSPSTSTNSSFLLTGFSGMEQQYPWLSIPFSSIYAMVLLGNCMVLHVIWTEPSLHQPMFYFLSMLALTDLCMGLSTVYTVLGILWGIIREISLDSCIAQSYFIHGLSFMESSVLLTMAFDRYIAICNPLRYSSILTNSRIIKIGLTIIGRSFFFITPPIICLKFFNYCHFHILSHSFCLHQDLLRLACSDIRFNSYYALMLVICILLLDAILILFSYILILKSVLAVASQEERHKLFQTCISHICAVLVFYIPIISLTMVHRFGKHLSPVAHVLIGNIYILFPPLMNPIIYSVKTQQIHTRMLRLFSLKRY
Outline: as §1

OR52A1 (Homo sapiens) = biological target: T8, OR52A1 (Homo sapiens) (UniProt Q9UKL2)
T8 sequence (whole entry): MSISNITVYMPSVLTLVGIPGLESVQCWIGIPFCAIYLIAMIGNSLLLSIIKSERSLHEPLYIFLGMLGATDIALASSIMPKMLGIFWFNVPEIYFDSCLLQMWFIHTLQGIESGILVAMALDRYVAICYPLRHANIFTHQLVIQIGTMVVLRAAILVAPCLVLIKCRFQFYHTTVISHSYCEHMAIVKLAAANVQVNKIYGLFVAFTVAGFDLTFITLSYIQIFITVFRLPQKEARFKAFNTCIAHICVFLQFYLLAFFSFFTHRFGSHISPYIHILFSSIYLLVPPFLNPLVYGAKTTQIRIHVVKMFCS
Outline: as §1

OR52A5 (Homo sapiens) = biological target: T9, OR52A5 (Homo sapiens) (UniProt Q9H2C5)
T9 sequence (whole entry): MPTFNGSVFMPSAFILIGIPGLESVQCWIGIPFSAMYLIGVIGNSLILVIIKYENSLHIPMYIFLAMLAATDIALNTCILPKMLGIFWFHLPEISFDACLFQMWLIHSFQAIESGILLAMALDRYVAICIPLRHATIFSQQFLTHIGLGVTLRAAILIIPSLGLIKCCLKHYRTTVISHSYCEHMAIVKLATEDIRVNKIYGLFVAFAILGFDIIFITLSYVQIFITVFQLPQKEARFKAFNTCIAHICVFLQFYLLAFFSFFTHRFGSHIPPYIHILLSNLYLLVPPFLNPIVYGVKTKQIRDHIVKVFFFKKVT
Outline: as §1

OR52B2 (Homo sapiens) = biological target: T10, OR52B2 (Homo sapiens) (UniProt Q96RD2)
T10 sequence (whole entry): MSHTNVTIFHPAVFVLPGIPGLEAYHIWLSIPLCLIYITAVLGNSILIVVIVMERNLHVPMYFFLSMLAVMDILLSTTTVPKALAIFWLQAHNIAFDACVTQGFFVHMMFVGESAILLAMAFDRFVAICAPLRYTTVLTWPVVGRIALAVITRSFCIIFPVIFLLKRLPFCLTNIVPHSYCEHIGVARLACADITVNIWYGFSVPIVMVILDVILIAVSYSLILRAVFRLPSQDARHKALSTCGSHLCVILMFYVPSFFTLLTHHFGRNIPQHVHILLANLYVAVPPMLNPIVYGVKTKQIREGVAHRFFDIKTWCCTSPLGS
Outline: as §1

OR52B4 (Homo sapiens) = biological target: T11, OR52B4 (Homo sapiens) (UniProt Q8NGK2)
T11 sequence (whole entry): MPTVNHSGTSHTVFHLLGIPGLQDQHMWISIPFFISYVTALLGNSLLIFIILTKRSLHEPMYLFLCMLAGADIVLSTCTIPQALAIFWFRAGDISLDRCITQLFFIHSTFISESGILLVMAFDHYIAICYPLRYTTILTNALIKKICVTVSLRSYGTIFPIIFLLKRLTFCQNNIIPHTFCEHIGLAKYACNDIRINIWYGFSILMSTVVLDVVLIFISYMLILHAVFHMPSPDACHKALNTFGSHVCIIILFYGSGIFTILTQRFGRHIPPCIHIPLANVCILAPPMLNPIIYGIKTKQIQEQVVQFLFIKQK
Outline: as §1

OR52B6 (Homo sapiens) = biological target: T12, OR52B6 (Homo sapiens) (UniProt Q8NGF0)
T12 sequence (whole entry): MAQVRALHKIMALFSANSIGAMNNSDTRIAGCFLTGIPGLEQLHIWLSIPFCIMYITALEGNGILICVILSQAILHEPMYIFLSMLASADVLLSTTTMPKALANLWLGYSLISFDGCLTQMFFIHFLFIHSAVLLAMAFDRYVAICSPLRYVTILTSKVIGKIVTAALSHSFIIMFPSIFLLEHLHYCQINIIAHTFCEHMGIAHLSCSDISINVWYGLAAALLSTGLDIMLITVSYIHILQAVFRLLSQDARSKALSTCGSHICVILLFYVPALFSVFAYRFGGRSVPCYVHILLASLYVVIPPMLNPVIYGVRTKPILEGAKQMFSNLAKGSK
Outline: as §1

OR52D1 (Homo sapiens) = biological target: T13, OR52D1 (Homo sapiens) (UniProt Q9H346)
T13 sequence (whole entry): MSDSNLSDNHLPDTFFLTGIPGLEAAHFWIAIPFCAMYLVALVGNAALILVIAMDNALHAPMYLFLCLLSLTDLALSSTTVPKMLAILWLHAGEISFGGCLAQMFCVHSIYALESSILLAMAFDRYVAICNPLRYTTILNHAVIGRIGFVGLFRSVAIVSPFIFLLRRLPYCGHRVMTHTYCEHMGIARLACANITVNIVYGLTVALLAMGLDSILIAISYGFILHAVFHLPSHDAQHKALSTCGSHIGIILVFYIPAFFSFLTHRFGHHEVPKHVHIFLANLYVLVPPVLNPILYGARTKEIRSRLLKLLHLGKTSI
Outline: as §1

OR52E1 (Homo sapiens) = OR52E1 (Homo sapiens) (UniProt Q8NGJ3)
Outline: as §1

OR52E2 (Homo sapiens) = OR52E2 (Homo sapiens) (UniProt Q8NGJ4)
Outline: as §1

OR52E4 (Homo sapiens) = OR52E4 (Homo sapiens) (UniProt Q8NGH9)
Outline: as §1

OR52E6 (Homo sapiens) = OR52E6 (Homo sapiens) (UniProt Q96RD3)
Outline: as §1

OR51T1 (Homo sapiens) = biological target: T14, OR51T1 (Homo sapiens) (UniProt Q8NGJ9)
T14 sequence (whole entry): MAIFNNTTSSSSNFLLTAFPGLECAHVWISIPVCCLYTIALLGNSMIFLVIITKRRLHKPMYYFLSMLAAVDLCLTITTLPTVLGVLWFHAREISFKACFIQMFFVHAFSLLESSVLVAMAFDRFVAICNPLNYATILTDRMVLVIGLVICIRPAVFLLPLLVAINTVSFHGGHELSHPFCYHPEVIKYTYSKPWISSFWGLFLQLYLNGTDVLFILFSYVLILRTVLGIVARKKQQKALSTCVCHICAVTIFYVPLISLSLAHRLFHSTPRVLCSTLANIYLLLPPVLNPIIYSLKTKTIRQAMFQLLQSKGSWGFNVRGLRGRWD
Outline: as §1

OR52A4P (Homo sapiens) = biological target: T15, OR52A4P (Homo sapiens) (UniProt A6NMU1)
T15 sequence (whole entry): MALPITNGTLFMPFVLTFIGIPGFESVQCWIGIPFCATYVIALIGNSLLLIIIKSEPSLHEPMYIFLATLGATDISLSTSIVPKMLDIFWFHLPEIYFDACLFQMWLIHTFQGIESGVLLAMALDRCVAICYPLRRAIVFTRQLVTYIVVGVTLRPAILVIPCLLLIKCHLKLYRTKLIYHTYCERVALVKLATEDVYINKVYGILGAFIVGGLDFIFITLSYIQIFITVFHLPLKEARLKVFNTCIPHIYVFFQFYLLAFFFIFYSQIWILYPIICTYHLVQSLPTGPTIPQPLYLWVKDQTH
Outline: as §1

OR52E5 (Homo sapiens) = OR52E5 (Homo sapiens) (UniProt Q8NH55)
Outline: as §1

Measured: odorant receptor agonist call;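 also: active if original authors judged signal statistically different from baseline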

OR52E1 (Homo sapiens), sequence (Q8NGJ3 whole entry): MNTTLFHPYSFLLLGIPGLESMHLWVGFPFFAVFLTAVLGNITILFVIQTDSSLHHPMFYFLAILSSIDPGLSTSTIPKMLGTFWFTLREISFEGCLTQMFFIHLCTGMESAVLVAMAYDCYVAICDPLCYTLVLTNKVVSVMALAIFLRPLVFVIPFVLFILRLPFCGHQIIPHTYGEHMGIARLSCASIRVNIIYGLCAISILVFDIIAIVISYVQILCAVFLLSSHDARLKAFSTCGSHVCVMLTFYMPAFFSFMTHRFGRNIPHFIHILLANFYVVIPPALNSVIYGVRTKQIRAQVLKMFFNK
OR52E2 (Homo sapiens), sequence (Q8NGJ4 whole entry): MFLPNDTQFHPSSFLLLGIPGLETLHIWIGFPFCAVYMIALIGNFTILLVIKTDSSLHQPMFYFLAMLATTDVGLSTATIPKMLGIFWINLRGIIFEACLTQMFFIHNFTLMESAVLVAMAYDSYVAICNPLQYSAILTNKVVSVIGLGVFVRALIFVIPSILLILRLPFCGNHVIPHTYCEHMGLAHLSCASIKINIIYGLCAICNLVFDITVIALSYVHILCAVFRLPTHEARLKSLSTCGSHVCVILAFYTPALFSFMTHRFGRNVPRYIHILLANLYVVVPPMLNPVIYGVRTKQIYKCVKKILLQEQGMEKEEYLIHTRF
OR52E6 (Homo sapiens), sequence (Q96RD3 whole entry): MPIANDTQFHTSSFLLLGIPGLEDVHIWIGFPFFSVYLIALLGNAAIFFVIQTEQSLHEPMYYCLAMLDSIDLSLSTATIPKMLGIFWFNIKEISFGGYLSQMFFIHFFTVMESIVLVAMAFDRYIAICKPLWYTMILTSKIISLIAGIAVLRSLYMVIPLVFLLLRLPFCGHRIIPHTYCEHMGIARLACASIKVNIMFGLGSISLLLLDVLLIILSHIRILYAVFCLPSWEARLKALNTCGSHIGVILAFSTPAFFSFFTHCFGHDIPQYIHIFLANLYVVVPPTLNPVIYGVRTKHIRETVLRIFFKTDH
OR52E4 (Homo sapiens), sequence (Q8NGH9 whole entry): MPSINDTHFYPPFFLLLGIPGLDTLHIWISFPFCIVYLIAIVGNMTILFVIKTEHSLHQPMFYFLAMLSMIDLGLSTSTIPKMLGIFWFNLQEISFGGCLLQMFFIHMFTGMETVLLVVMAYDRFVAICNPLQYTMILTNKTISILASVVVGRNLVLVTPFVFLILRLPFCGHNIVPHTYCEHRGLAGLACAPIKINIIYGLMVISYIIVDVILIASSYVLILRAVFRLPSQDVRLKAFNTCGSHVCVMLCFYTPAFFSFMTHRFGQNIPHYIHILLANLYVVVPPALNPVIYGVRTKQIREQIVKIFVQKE
OR52E5 (Homo sapiens), sequence (Q8NH55 whole entry): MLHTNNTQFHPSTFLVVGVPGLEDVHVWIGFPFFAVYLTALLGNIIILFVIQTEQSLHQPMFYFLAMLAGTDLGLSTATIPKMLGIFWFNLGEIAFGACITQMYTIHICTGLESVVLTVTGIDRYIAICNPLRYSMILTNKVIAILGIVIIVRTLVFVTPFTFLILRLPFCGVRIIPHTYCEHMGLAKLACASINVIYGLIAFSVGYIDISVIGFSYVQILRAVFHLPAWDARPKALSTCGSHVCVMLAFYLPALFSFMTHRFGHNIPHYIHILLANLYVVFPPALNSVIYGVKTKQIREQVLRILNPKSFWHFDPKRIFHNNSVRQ

CC(=O)OCC=C(C)C
inactive: OR51L1 (Homo sapiens)

CCCC(S)CCOC(C)=O (configuration not stated)
not listed: OR51T1 (Homo sapiens) | OR52A4P (Homo sapiens) | OR52E5 (Homo sapiens)
inactive: all other assays above

CC(=O)c1c(C)c([N+](=O)[O-])c(C(C)(C)C)c([N+](=O)[O-])c1C
inactive: all assays above

CCCC(C)=O
inactive: OR51L1 (Homo sapiens)

CCC(C(=O)O)c1ccccc1 (configuration not stated)
inactive: OR51L1 (Homo sapiens)

CCCCCOC(=O)CCCCC
inactive: OR51L1 (Homo sapiens)

CCC1OC(=O)C(O)=C1C (configuration not stated)
not listed: OR51T1 (Homo sapiens) | OR52A4P (Homo sapiens) | OR52E5 (Homo sapiens)
inactive: all other assays above

CC(=O)Oc1ccccc1
inactive: OR51L1 (Homo sapiens)

C=C(C)C1CCC(C)C(=O)C1 (configuration not stated)
inactive: OR51L1 (Homo sapiens)

O=C1CCOc2ccccc21
inactive: OR51L1 (Homo sapiens)

O=C1Cc2ccccc2O1
inactive: OR51L1 (Homo sapiens)

C=CCOC(=O)CCCCCC
inactive: OR51L1 (Homo sapiens)

CC(CO)CS (configuration not stated)
not listed: OR52E1 (Homo sapiens)
inactive: all other assays above

CCCCCCCCS
inactive: OR51L1 (Homo sapiens)

CCCCOC(=O)C(C)OC(=O)CCC (configuration not stated)
inactive: OR51L1 (Homo sapiens)

CCC(=O)C(=O)CC
inactive: OR51L1 (Homo sapiens)

Cc1cnc(C)c(C)n1
not listed: OR51T1 (Homo sapiens) | OR52A4P (Homo sapiens) | OR52E5 (Homo sapiens)
inactive: all other assays above
